NadD inh: NadD (S. aureus) enzyme inhibition; purified NadD enzyme, colorimetric absorbance read-out; inhibition, % at 20 µM; 0.78% of 360,000 active; in the data active means inhibition above about 26%
SUMO1 PPI mod: SUMO1-SIM interaction modulation; P63165; SUMO1 binding to a labelled peptide, TR-FRET, 1 h; inhibition, % at 20 µM; 0.33% of 360,000 active; in the data active means inhibition above about 37%
Scp-1 inhibitor: Scp-1 (human) phosphatase inhibition | Q9GZU7 | Recombinant Scp1, phosphopeptide, malachite green phosphate absorbance | inhibition, % at 20 µM | 0.88% of 340,000 active | AID 493091;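 active means inhibition above about 50% at 20 µM, limit read from the data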;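 further: plate controls were DMSO wells with enzyme for no effect and wells lacking enzyme for full effect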
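Material – SCP-1 phosphatase catalytic domain, residues 76-261 · Buffer or medium – Acidic Tris acetate buffer with magnesium and detergent · Also added – Phospho 17-mer peptide substrate · Compound – single 20 µM dose, 1% DMSO · Times – 45 min room-temperature reaction, 5 min colour, 30 min stabiliser · Technique – Phosphate-binding colour reagent, absorbance read at 630 nm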
DNMT1 block: blocks human DNA methyltransferase DNMT1; inhibition (reported as % activation of signal), % at 10 µM; 0.83% of 360,000 active; P26358; DNMT1 molecular beacon, Hinp1I cleavage, fluorescence; in the data active means inhibition above about 50%
LMPTP inh: LMPTP (human) inhibition; recombinant LMPTP-A, OMFP fluorogenic substrate, fluorescence intensity; inhibition, % at 20 µM; 0.22% of 360,000 active; AID 651560;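 active means compounds that cut the enzyme signal by at least half of the control window in the single-dose screen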;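 further: plate controls were DMSO wells with enzyme plus substrate for no effect and substrate without enzyme for full effect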
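Test system – LMPTP-A phosphatase enzyme · Quantity – 0.625 nM LMPTP-A final · Reagent – OMFP substrate, 400 µM final · Dosing – one test concentration per compound, 20 µM, with 3% DMSO overall · Timing – 50 min enzyme reaction at room temperature, protected from light · Detection – fluorescence intensity · Controls – substrate-only low control, DMSO enzyme-plus-substrate high control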
STEP block: STEP (human) phosphatase inhibition. recombinant STEP, OMFP fluorogenic substrate, fluorescence. inhibition, % at 20 µM. 0.25% of 360,000 active. AID 588621;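 active means inhibition at 20 µM, scaled per plate between control wells, above about 37%, limit read from the data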;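 further: 0% = DMSO with enzyme and substrate and 100% = substrate only without enzyme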
Target sequence (P54829 whole entry, looked up): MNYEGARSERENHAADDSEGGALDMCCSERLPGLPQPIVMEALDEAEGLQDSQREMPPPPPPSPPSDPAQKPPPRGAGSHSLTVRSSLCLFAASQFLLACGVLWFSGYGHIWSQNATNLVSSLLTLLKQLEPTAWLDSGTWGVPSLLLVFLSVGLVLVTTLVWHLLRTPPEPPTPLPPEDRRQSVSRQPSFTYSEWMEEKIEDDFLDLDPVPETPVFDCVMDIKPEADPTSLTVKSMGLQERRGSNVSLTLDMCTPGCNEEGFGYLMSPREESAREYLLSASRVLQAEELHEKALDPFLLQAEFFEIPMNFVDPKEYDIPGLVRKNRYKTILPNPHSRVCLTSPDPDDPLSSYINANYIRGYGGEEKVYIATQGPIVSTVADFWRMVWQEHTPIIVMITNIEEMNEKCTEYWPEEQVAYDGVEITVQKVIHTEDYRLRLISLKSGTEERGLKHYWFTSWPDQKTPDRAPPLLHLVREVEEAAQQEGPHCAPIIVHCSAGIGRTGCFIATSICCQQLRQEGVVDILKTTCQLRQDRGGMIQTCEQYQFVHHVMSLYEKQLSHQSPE
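material = STEP tyrosine phosphatase | reagent = fluorogenic phosphatase substrate OMFP at 25 µM final | doses = single compound dose of 20 µM, 1% DMSO final | schedule = 20 min reaction, room temperature, in the dark | measured by = fluorescence, 480/540 nm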
Scp1 confirm: confirmation of human Scp-1 phosphatase inhibitors; inhibition, % at 20 µM; recombinant SCP-1 catalytic domain, phosphate release, malachite green absorbance; 61% of 2,500 active; shares compounds with Scp-1 inhibitor;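 further: plate controls were DMSO with enzyme for no effect and buffer wells lacking enzyme for full effect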
Scp-1 MG ctr: interferes with malachite green readout, flagging false Scp-1 hits; 2,500 tested, under 10 active; shares compounds with Scp-1 inhibitor; apparent inhibition (interference), % at 20 µM; Colorimetric interference counterscreen, malachite green absorbance 630 nm;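 further: compounds added after enzyme reaction finished so only phosphate colour detection is probed; plate controls were DMSO wells with completed Scp-1 reaction for no effect and substrate wells lacking enzyme for full effect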
Scp-1 Tm shift: validation of human Scp-1 inhibitors by thermal shift binding; AID 540329; Recombinant SCP1, Sypro Orange thermal shift Tm; 25% of 1,500 active; shares compounds with Scp-1 inhibitor; thermal shift relative to vanadate control, % at 40 µM;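 active means substances whose mean melting-temperature shift, as a percentage of the reference inhibitor's shift, reaches about 5.3%, limit read from the data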;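 further: 0% = Tm of DMSO wells and 100% = Tm with sodium orthovanadate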
Starred values were filed as active, the others as inactive. A selection: hits, their analogues and other compounds. The true share with any hit is near 2.4%.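 How the source made its calls, unless noted: active means inhibition of at least 30% at 20 µM; inactive means the rest.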

What do the screens show for `COc1ccc(CNC(=O)CSc2nnc3c(n2)[nH]c2ccc(OC)cc23)cc1`?
NadD inh: 5; SUMO1 PPI mod: 3; Scp-1 inhibitor: 65*; DNMT1 block: 12; LMPTP inh: 5; STEP block: 7; Scp1 confirm: 70*; Scp-1 MG ctr: -9; Scp-1 Tm shift: -3

How did CSCCC(NC(=O)c1ccccc1)C(=O)N1CCN(C(c2ccccc2)c2ccccc2)CC1 (stereo not given) do in these assays?
NadD inh: 1; SUMO1 PPI mod: 1; Scp-1 inhibitor: -2; DNMT1 block: -3; LMPTP inh: 3; STEP block: 4

Results for N#Cc1c(-c2ccccc2)nc(SCC(=O)N(c2ccccc2)c2ccccc2)[nH]c1=O ?
NadD inh: 16; SUMO1 PPI mod: 8; Scp-1 inhibitor: -7; DNMT1 block: 0; LMPTP inh: 1; STEP block: -1

How did O=C1CN(C(=O)c2ccccc2F)C(c2ccc(F)cc2)c2cc(Br)ccc2N1 (stereo not given) do in these assays?
NadD inh: -1; SUMO1 PPI mod: -1; Scp-1 inhibitor: -12; DNMT1 block: -1; LMPTP inh: 1; STEP block: -2

Results for c1cncc(CN=C2Nc3ccccc3CS2)c1 ?
NadD inh: -2; SUMO1 PPI mod: 3; Scp-1 inhibitor: 69*; DNMT1 block: 3; LMPTP inh: 0; STEP block: 0; Scp1 confirm: -12; Scp-1 MG ctr: -12

What do the screens show for `CCCC(=O)Nc1nc(C)c(-c2csc(Nc3cc(OC)ccc3OC)n2)s1`?
NadD inh: 22; SUMO1 PPI mod: -3; Scp-1 inhibitor: -2; DNMT1 block: -41; LMPTP inh: 3; STEP block: 1

How did Cn1c(SCC(=O)Nc2ccccc2[N+](=O)[O-])nnc1C(F)(F)F do in these assays?
NadD inh: -3; SUMO1 PPI mod: -19; Scp-1 inhibitor: -3; DNMT1 block: 0; LMPTP inh: -3; STEP block: -1

How did O=C(O)c1cc(-c2cccs2)nn1-c1cccc(Cl)c1 do in these assays?
NadD inh: -10; SUMO1 PPI mod: 13; Scp-1 inhibitor: 4; DNMT1 block: 1; LMPTP inh: -1; STEP block: -1

Results for Cc1nnc(NC(=O)CCSCCC(=O)Nc2nnc(C)s2)s1 ?
NadD inh: 13; SUMO1 PPI mod: 28; Scp-1 inhibitor: 82*; DNMT1 block: 32; LMPTP inh: 1; STEP block: 0; Scp1 confirm: 74*; Scp-1 MG ctr: -8; Scp-1 Tm shift: 2

How did CCOC(=O)c1sc(NC(=O)CSc2nncs2)c(C(=O)OCC)c1C do in these assays?
NadD inh: -3; SUMO1 PPI mod: 3; Scp-1 inhibitor: 52*; DNMT1 block: -9; LMPTP inh: 0; STEP block: 1; Scp1 confirm: -10; Scp-1 MG ctr: -16

Results for O=C(CSc1nc(-c2ccccc2)nc2ccc(F)cc12)Nc1cccc(C(=O)O)c1 ?
NadD inh: 12; SUMO1 PPI mod: -7; Scp-1 inhibitor: 67*; DNMT1 block: 0; LMPTP inh: 63*; STEP block: 8; Scp1 confirm: 60*; Scp-1 MG ctr: -9; Scp-1 Tm shift: -6

Results for CC(=O)N(c1ccccc1)c1c(F)c(F)c(F)c(F)c1F ?
NadD inh: 5; SUMO1 PPI mod: -1; Scp-1 inhibitor: 61*; DNMT1 block: 0; LMPTP inh: -1; STEP block: -2; Scp1 confirm: -8; Scp-1 MG ctr: -13

What do the screens show for `Cc1ccccc1NC(=O)C(=O)NNC(=O)COc1ccc2ccccc2c1`?
NadD inh: 6; SUMO1 PPI mod: 7; Scp-1 inhibitor: 52*; DNMT1 block: 5; LMPTP inh: 4; STEP block: 23; Scp1 confirm: 69*; Scp-1 MG ctr: -4; Scp-1 Tm shift: -16

Bioassay records deposited in PubChem BioAssay by Sanford-Burnham Center for Chemical Genomics.
